In series [1] the test system is Mus musculus. Kind of series: Anticonvulsant activity in mouse assessed as protection against maximal electroshock-induced seizure at 1 mmol/kg, ip administered 30 min prior to maximal electroshock-challenge measured after 60 mins relative to control. Type of series: functional.
Series [2] deals with Mus musculus. The series can be described thus: Anticonvulsant activity in mouse assessed as protection against strychnine-induced seizure at 1 mmol/kg, ip administered 30 min prior to strychnine-challenge measured after 60 mins relative to control. Type of series: functional.
Series [3] relates to Mus musculus. The series can be described thus: Anticonvulsant activity in mouse assessed as protection against pentylenetetrazol-induced seizure at 1 mmol/kg, ip administered 30 min prior to pentylenetetrazol-challenge measured after 60 mins relative to control. It counts as functional.
For series [4], the system named is Mus musculus. The series can be described thus: Anticonvulsant activity in mouse assessed as protection against picrotoxin-induced seizure at 1 mmol/kg, ip administered 30 min prior to picrotoxin-challenge measured after 60 mins relative to control. It counts as functional.
The species named for series [5] is Mus musculus. The series can be described thus: Protective index, ratio of TD50 for mouse to ED50 for pentylenetetrazol-induced seizure in mouse. Type of series: functional. A digest of the protocol: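 Mice. Index is TD50/ED50. TD50 is the dose causing minimal neurological toxicity in 50% of mice in the Chimney test. ED50 is the dose protecting 50% of mice against pentylenetetrazole-induced seizures. Both are estimated from testing at several doses.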

Series [6] in a line: Toxicity in ip dose mouse assessed as mortality. It counts as organism-based. As to conditions: in vivo. In outline: (§1)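 In mice, LD50 is the dose causing 50% mortality. ED50 is the dose protecting 50% of mice against pentylenetetrazole-induced seizures. Therapeutic index = LD50/ED50.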
The nature of series [7]: Therapeutic index, ratio of LD50 for mouse to ED50 for pentylenetetrazol-induced seizure in mouse. It counts as organism-based. As to conditions: in vivo, read-out: Ratio LD50/ED50. A digest of the protocol:
as §1

Series [8] is described as follows: Neurotoxicity in ip dosed mouse assessed as impaired motor coordination administered 30 mins prior to test by chimney test. It counts as toxicity, organism-based. As to conditions: in vivo. In outline: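 Mice, Chimney test. TD50 is the dose that produces minimal neurological toxicity (impaired motor coordination) in 50% of animals, estimated from testing at several doses.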

The subject of series [9] is Mus musculus. The series can be described thus: Anticonvulsant activity in ip dosed mouse assessed as protection against pentylenetetrazol-induced seizure administered 30 min prior to pentylenetetrazol-challenge measured after 60 mins. Type of series: functional. In outline:
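Mice received several doses for quantification. ED50 taken as the dose protecting 50% of mice against pentylenetetrazol-induced seizures.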

The test system of series [10] is SK-OV-3. The series can be described thus: Growth inhibition of human SKOV3 cells at 10 uM relative to control. Type of series: functional. As to conditions: read-out: GI. In outline:
(§2)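 Each cell line in a 60-line human tumour panel exposed to one 10 μM concentration. Growth inhibition percentage computed as 100 minus the percentage activity relative to control.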

For series [11], the system named is UACC-62. Kind of series: Growth inhibition of human UACC62 cells at 10 uM relative to control. Type of series: functional. The conditions noted are these: read-out: GI. In outline: (§3)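 Single-dose screen across the 60-cell-line human tumor panel at 10 μM. Growth inhibition is reported as a percentage, taken as 100 minus the % growth relative to untreated control.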

In series [12] the test system is UACC-257. Kind of series: Growth inhibition of human UACC257 cells at 10 uM relative to control. The conditions noted are these: read-out: GI. It counts as functional. In outline:
as §3

In series [13] the test system is MDA-MB-435. Kind of series: Growth inhibition of human MDA-MB-435 cells at 10 uM relative to control. It counts as functional. As to conditions: read-out: GI. In outline:
as §2

Series [14] relates to SK-MEL-28. The series can be described thus: Growth inhibition of human SK-MEL-28 cells at 10 uM relative to control. Type of series: functional. The conditions noted are these: read-out: GI. A digest of the protocol: as §2
In series [15] the test system is U-251. Kind of series: Growth inhibition of human U251 cells at 10 uM relative to control. Type of series: functional. The conditions noted are these: read-out: GI. A digest of the protocol: as §3
In series [16] the test system is LOX IMVI. The series can be described thus: Growth inhibition of human LOXIMVI cells at 10 uM relative to control. Type of series: functional. As to conditions: read-out: GI. In outline: as §2
Series [17] concerns SNB-75. The series can be described thus: Growth inhibition of human SNB75 cells at 10 uM relative to control. Type of series: functional. As to conditions: read-out: GI. A digest of the protocol:
as §3

In series [18] the test system is SF-295. Kind of series: Growth inhibition of human SF295 cells at 10 uM relative to control. The conditions noted are these: read-out: GI. It counts as functional. In outline:
as §2

Series [19] deals with HT-29. The series can be described thus: Growth inhibition of human HT-29 cells at 10 uM relative to control. It counts as functional. The conditions noted are these: read-out: GI. In outline:
as §2

For series [20], the system named is KM12. Kind of series: Growth inhibition of human KM12 cells at 10 uM relative to control. The conditions noted are these: read-out: GI. It counts as functional. A digest of the protocol: as §2
Series [21] concerns HCT-15. The series can be described thus: Growth inhibition of human HCT15 cells at 10 uM relative to control. Type of series: functional. As to conditions: read-out: GI. A digest of the protocol:
as §2

Series [22] has as its system NCI-H522. The series can be described thus: Growth inhibition of human NCI-H522 cells at 10 uM relative to control. Type of series: functional. As to conditions: read-out: GI. A digest of the protocol:
as §2

The subject of series [23] is A549. The series can be described thus: Growth inhibition of human A549 cells at 10 uM relative to control. It counts as functional. As to conditions: read-out: GI. In outline:
as §2

In series [24] the test system is RPMI-8226. Kind of series: Growth inhibition of human RPMI8226 cells at 10 uM relative to control. It counts as functional. As to conditions: read-out: GI. In outline:
as §2

The subject of series [25] is SR. Kind of series: Growth inhibition of human SR cells at 10 uM relative to control. It counts as functional. As to conditions: read-out: GI. A digest of the protocol:
as §3

Series [26] concerns MOLT-4. Kind of series: Growth inhibition of human MOLT4 cells at 10 uM relative to control. Type of series: functional. The conditions noted are these: read-out: GI. A digest of the protocol: as §2
Series [27] has as its system K562. Kind of series: Growth inhibition of human K562 cells at 10 uM relative to control. It counts as functional. The conditions noted are these: read-out: GI. In outline: as §2
Series [28] has as its system CCRF-CEM. The series can be described thus: Growth inhibition of human CCRF-CEM cells at 10 uM relative to control. Type of series: functional. As to conditions: read-out: GI. In outline: as §2
Series [29] relates to HL-60(TB). Kind of series: Growth inhibition of human HL-60(TB) cells at 10 uM relative to control. Type of series: functional. As to conditions: read-out: GI. In outline: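 Single-dose screen at 10 μM across the 60-cell-line tumour panel. Percent growth inhibition = 100 minus percent growth activity relative to untreated control.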
The subject of series [30] is MDA-MB-468. The series can be described thus: Growth inhibition of human MDA-MB-468 cells at 10 uM relative to control. It counts as functional. The conditions noted are these: read-out: GI. A digest of the protocol: as §2
The subject of series [31] is MDA-MB-231. The series can be described thus: Growth inhibition of human MDA-MB-231 cells at 10 uM relative to control. It counts as functional. As to conditions: read-out: GI. In outline:
as §2

Series [32] has as its system MCF7. The series can be described thus: Growth inhibition of human MCF7 cells at 10 uM relative to control. The conditions noted are these: read-out: GI. It counts as functional. A digest of the protocol:
as §2

For series [33], the system named is PC-3. The series can be described thus: Growth inhibition of human PC3 cells at 10 uM relative to control. The conditions noted are these: read-out: GI. Type of series: functional. In outline:
as §2

In series [34] the test system is UO-31. The series can be described thus: Growth inhibition of human UO31 cells at 10 uM relative to control. It counts as functional. The conditions noted are these: read-out: GI. A digest of the protocol: as §3
Series [35] concerns ACHN. The series can be described thus: Growth inhibition of human ACHN cells at 10 uM relative to control. It counts as functional. As to conditions: read-out: GI. A digest of the protocol: as §2

The values that follow come from ChEMBL document CHEMBL1955778, “Design and synthesis of novel 7-aminoquinazoline derivatives: antitumor and anticonvulsant activities” (Bioorg Med Chem Lett, 2012).

`Cc1ccccc1-n1c(C)nc2cc(/N=C/c3ccco3)ccc2c1=O`: the Activity in [1] is 50%; in series [2] it was 0%; in [3], 0%.

With `Cc1ccccc1-n1c(C)nc2cc(/N=C/c3ccccc3)ccc2c1=O`, the Activity in series [1] is listed as 50%; in series [2], 0%; in [3] it was 0%.

`Cc1ccccc1-n1c(C)nc2cc(N3C(=O)C=CC3=O)ccc2c1=O`: the Activity in [1] is reported as 33%; in series [2] it was 0%; in series [3], 0%.

Regarding `Cc1ccccc1-n1c(C)nc2cc(-n3c(C)nc4ccccc4c3=O)ccc2c1=O`, the Activity is 100% in series [1], 0% in [4], 0% in series [2] and 0% in series [3].

As to `Cc1ccccc1-n1c(C)nc2cc(/N=C/c3ccc(F)cc3)ccc2c1=O`, the “Ratio TD50/ED50” value in series [5] is on record as 3. For the same molecule, in [6], the LD50 came to 1710 µmol/kg. Besides, in series [7], the selectivity ratio is 5.5. The TD50 at 0.5 h in series [8] was determined as 930 µmol/kg. For the same molecule, in series [9], the ED50 is 310 µmol/kg. Further, the Activity is 100% in series [1], 75% in series [4], 0% in [2] and 100% in series [3].

With `Cc1ccccc1-n1c(C)nc2cc(N3C(=O)CSC3c3ccc(F)cc3)ccc2c1=O` (configuration not stated), the inhibition of growth at 10 µM in [10] stood at 3%; in [11], 14%; in [12], 9%; in series [13] it was 9.7%; in series [14], 11%; in [15] it was 11%. Further, the inhibition of growth at 10 µM is 5% in series [16]; 8.5% in [17]; 7% in series [18]; 3% in series [19]; 4% in series [20]; 5% in series [21]. The inhibition of growth at 10 µM in [22] was determined as 18%; in series [23], 2%; in series [24] it was 10%; in [25], 4%; in [26], 28.9%; in series [27] it was 10%. Besides, the inhibition of growth at 10 µM in [28] came out at 13.2%; in [29] it was 7%; in series [30], 2.5%; in series [31] it was 8%; in series [32], 9%; in [33], 12.2%. Also, the inhibition of growth at 10 µM in series [34] worked out at 11.7%; in series [35] it was 3%. Besides, the “Ratio TD50/ED50” value in series [5] came to 1.4. For the same molecule, the LD50 in series [6] came out at 1020 µmol/kg. For the same molecule, the selectivity ratio in series [7] came to 2.55. For the same molecule, in [8], the TD50 at 0.5 h stood at 560 µmol/kg. Also, the ED50 in [9] came out at 400 µmol/kg. The Activity is reported as 100% in series [1], 75% in series [4], 0% in series [2] and 100% in series [3].
